Results published in ChEMBL document CHEMBL4033786, “Discovery of Novel 1-Cyclopentenyl-3-phenylureas as Selective, Brain Penetrant, and Orally Bioavailable CXCR2 Antagonists” (J Med Chem, 2018).
Converted amounts (≈) assume the structure as drawn.

Tests used:
[1] = Tmax in Wistar rat at 2.41 mg/kg, po measured up to 4 hrs post dose; format: ADME, organism-based; settings: in vivo
[2] = Volume of distribution at steady state in dog at 0.85 mg/kg, iv measured up to 4 hrs post dose; format: ADME, organism-based, Canis lupus familiaris; settings: in vivo, read-out: Vdss
[3] = Solubility of compound in fasted state simulated intestinal fluid measured after 4 hrs; format: physicochemical
Outline: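 Solubility in FaSSIF, read after 4 h incubation.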

[4] = Clearance in Wistar rat blood at 0.98 mg/kg, iv measured up to 4 hrs post dose; format: ADME, organism-based
[5] = biological target: CX3C chemokine receptor 1 (Homo sapiens, UniProt P49238); assay: Antagonist activity at CX3CR1 (unknown origin)
Outline: (§1)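 β-arrestin assays run in both agonist and antagonist modes across a panel of 18 CXC and CC chemokine receptors.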

[6] = biological target: C-X-C chemokine receptor type 6 (Homo sapiens, UniProt O00574); assay: Antagonist activity at CXCR6 (unknown origin); outline: as §1
[7] = biological target: C-C chemokine receptor type 6 (Homo sapiens, UniProt P51684); assay: Agonist activity at CCR6 (unknown origin); outline: as §1
[8] = Ratio of brain dose normalized AUC (0 to 7 hrs) to […] dose normalized AUC (0 to 7 hrs), Kp of the compound in Han-Wistar SOA rat model at 2 mg/kg administered via oral gavage by UPLC/MS/MS analysis; format: ADME, organism-based
Outline: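 Male Han-Wistar rats given a single 2 mg/kg oral gavage as a suspension in DMSO:1% methylcellulose (1:99). Blood was taken by cardiac puncture under isoflurane at 0.25–7 h, diluted 1:3 with water, and brains were homogenized in 3-fold PBS. Samples were extracted by acetonitrile protein precipitation and quantified by UPLC/MS/MS. Kp = brain DNAUC0-7h/blood DNAUC0-7h; Kp,uu = Kp×Fu,br/Fu,bl.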

[9] = biological target: C-X-C chemokine receptor type 5 (Homo sapiens, UniProt P32302); assay: Agonist activity at CXCR5 (unknown origin); outline: as §1
[10] = system: Canis familiaris; assay: Dose normalized AUC (0 to infinity) in dog at 0.85 mg/kg, iv measured up to 4 hrs post dose; format: ADME, organism-based, Canis lupus familiaris; settings: in vivo
[11] = system: Blood; assay: Dose normalized AUC (0 to 7 hrs) in Han-Wistar SOA rat model blood at 2 mg/kg administered via oral gavage by UPLC/MS/MS analysis; format: ADME, organism-based; settings: in vivo
Outline: (§2)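 Male Han-Wistar rats were given 2 mg/kg by oral gavage as a suspension in DMSO:1% methylcellulose (1:99). Blood (cardiac puncture, EDTA-K2, under isoflurane) and brains were collected at 0.25–7 h. Brain was homogenised in 3-fold PBS, samples were protein-precipitated and quantified by UPLC/MS/MS.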

[12] = Elimination half life in Wistar rat at 0.98 mg/kg, iv measured up to 4 hrs post dose; format: ADME, organism-based; settings: in vivo, read-out: beta t1/2 (converted)
[13] = Clearance in dog blood at 0.85 mg/kg, iv measured up to 4 hrs post dose; format: ADME, organism-based, Canis lupus familiaris
[14] = Efflux ratio of passive permeability in MDCK2-MDR1 cells transduced with BacMam2-BCRP at 3 uM after 90 mins by Transwell assay; format: ADME, cell-based, Canis lupus familiaris, MDCK-MDR1; settings: dog
Outline: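 MDCKII-MDR1 cells transduced with BacMam2-BCRP in Transwells. Compound at 3 μM was measured in duplicate, A→B and B→A, after 90 min, with and without 5 μM GF120918. ER = B→A/A→B permeability without inhibitor. System qualified with amprenavir and dantrolene ERs.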

[15] = system: Rattus norvegicus; assay: Dose normalized AUC (0 to infinity) in Wistar rat at 0.98 mg/kg, iv measured up to 4 hrs post dose; format: ADME, organism-based; settings: in vivo
[16] = biological target: C-X-C chemokine receptor type 4 (Homo sapiens, UniProt P61073); assay: Agonist activity at CXCR4 (unknown origin); outline: as §1
[17] = biological target: T1, C-C chemokine receptor type 2 (Homo sapiens, UniProt P41597); assay: Antagonist activity at CCR2 (unknown origin); outline: as §1
[18] = Tmax in dog at 1.29 mg/kg, po measured up to 4 hrs post dose; format: ADME, organism-based, Canis lupus familiaris; settings: in vivo
[19] = Volume of distribution at steady state in Wistar rat at 0.98 mg/kg, iv measured up to 4 hrs post dose; format: ADME, organism-based; settings: in vivo, read-out: Vdss
[20] = biological target: C-C chemokine receptor type 9 (Homo sapiens, UniProt P51686); assay: Antagonist activity at CCR9 (unknown origin); outline: as §1
[21] = biological target: C-C chemokine receptor type 5 (Homo sapiens, UniProt P51681); assay: Agonist activity at CCR5 (unknown origin); outline: as §1
[22] = Passive permeability in MDCK2-MDR1 cells transduced with BacMam2-BCRP at 3 uM after 90 mins by Transwell assay; format: ADME, cell-based, Canis lupus familiaris, MDCK-MDR1; settings: dog; read-out: permeability
Outline: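 MDCKII-MDR1 cells transduced with BacMam2-BCRP and grown in Transwells. Compound at 3 μM, in duplicate, was incubated 90 min A→B (and B→A) with and without GF120918 (5 μM, dual P-gp/BCRP inhibitor). Passive permeability (Pexact, nm/s) was calculated by an equation from earlier work. The permeability ratio is A→B permeability with GF120918 over A→B permeability without it.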

[23] = biological target: T2, C-X-C chemokine receptor type 3 (Homo sapiens, UniProt P49682); assay: Antagonist activity at CXCR3 (unknown origin); outline: as §1
[24] = system: Brain; assay: Dose normalized AUC (0 to 7 hrs) in Han-Wistar SOA rat model brain at 2 mg/kg administered via oral gavage by UPLC/MS/MS analysis; format: ADME, organism-based; settings: in vivo; outline: as §2
[25] = biological target: Atypical chemokine receptor 3 (Homo sapiens, UniProt P25106); assay: Antagonist activity at CXCR7 (unknown origin); outline: as §1
[26] = biological target: T2, C-X-C chemokine receptor type 3; assay: Agonist activity at CXCR3 (unknown origin); outline: as §1
[27] = Elimination half life in dog at 0.85 mg/kg, iv measured up to 4 hrs post dose; format: ADME, organism-based, Canis lupus familiaris; settings: in vivo, read-out: beta t1/2 (converted)
[28] = Cmax in Wistar rat at 2.41 mg/kg, po measured up to 4 hrs post dose; format: ADME, organism-based; set-up: dose 2.41 mg/kg, route oral; settings: in vivo
[29] = Oral bioavailability in dog at 1.29 mg/kg measured up to 4 hrs after dose; format: ADME, organism-based, Canis lupus familiaris; settings: in vivo
[30] = biological target: T1, C-C chemokine receptor type 2; assay: Agonist activity at CCR2 (unknown origin); outline: as §1
[31] = biological target: C-X-C chemokine receptor type 2 (Mus musculus, UniProt P35343); assay: Antagonist activity at CXCR2 in C57 mouse whole blood assessed as inhibition of GROalpha-stimulated CD11b upregulation preincubated for 2 hr followed by GROalpha stimulation measured after 10 mins by FITC-staining based FACS analysis
Sequence of C-X-C chemokine receptor type 2 (P35343 whole entry): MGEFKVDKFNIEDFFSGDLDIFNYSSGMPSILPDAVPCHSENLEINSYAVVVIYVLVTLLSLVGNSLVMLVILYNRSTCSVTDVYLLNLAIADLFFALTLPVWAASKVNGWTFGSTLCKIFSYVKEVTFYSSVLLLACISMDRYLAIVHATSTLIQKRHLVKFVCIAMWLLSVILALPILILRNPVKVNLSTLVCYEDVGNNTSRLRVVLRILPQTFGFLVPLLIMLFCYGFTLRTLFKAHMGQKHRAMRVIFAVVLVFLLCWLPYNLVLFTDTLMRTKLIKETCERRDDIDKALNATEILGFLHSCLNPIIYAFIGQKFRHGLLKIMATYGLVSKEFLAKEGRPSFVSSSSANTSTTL

T2 sequence (P49682 whole entry): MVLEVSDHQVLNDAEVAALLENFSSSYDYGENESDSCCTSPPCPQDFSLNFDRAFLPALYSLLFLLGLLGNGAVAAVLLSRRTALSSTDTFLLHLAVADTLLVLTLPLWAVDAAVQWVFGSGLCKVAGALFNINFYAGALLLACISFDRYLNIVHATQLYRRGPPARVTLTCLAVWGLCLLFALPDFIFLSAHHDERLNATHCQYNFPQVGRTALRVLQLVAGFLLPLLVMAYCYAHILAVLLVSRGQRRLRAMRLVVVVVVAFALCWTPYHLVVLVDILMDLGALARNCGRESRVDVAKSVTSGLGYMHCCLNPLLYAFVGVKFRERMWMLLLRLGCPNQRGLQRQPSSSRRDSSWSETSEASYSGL
T1 sequence (P41597 whole entry): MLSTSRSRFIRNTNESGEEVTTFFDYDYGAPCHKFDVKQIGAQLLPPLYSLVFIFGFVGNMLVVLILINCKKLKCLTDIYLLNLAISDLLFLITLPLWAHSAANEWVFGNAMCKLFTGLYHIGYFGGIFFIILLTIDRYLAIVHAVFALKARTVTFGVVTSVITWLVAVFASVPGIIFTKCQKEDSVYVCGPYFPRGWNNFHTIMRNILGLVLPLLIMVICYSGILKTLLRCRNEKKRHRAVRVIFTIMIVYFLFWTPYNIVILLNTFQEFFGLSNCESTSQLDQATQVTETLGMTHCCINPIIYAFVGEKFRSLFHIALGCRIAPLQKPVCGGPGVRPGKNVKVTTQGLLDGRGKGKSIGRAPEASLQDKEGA
Sequence of Atypical chemokine receptor 3 (P25106 whole entry): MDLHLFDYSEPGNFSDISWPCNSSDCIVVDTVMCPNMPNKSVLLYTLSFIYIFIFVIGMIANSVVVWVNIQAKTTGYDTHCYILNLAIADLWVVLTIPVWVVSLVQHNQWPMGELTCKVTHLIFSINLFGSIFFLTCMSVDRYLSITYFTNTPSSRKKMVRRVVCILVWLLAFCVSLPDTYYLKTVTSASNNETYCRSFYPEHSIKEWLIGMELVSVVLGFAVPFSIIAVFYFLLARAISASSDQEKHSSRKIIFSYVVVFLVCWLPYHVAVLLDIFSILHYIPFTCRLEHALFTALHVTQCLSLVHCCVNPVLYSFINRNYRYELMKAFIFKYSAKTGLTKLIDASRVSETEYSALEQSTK
Sequence of C-C chemokine receptor type 5 (P51681 whole entry): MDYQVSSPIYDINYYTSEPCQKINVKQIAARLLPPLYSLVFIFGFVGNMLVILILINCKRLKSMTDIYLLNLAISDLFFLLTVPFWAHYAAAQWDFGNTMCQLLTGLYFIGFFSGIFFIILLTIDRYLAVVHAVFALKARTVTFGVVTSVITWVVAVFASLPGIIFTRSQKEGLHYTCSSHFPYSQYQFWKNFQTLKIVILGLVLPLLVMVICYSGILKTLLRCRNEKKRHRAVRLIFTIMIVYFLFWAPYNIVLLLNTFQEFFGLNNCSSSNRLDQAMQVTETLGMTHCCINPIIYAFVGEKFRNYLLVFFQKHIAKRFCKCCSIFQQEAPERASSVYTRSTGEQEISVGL
Sequence of C-X-C chemokine receptor type 5 (P32302 whole entry): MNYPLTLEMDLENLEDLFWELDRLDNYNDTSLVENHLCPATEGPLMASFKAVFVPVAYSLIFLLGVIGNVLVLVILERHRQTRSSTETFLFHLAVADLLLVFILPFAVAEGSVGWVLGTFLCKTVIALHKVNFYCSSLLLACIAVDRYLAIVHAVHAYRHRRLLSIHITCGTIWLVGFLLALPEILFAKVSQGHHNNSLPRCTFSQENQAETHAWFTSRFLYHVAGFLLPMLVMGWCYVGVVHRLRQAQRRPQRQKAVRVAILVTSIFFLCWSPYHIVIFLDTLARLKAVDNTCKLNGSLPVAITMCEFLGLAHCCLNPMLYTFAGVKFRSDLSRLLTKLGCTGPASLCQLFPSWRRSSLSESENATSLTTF
Sequence of C-X-C chemokine receptor type 6 (O00574 whole entry): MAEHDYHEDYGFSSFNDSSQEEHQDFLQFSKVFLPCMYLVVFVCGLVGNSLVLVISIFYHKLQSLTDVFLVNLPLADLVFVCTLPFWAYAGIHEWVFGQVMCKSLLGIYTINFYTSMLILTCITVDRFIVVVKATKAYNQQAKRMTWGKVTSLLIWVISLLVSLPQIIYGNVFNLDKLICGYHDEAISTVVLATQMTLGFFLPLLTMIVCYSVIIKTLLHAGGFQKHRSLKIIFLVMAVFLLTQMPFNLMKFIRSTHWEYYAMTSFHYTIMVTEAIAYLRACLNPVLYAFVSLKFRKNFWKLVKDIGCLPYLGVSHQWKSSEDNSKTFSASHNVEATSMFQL
Sequence of C-X-C chemokine receptor type 4 (P61073 whole entry): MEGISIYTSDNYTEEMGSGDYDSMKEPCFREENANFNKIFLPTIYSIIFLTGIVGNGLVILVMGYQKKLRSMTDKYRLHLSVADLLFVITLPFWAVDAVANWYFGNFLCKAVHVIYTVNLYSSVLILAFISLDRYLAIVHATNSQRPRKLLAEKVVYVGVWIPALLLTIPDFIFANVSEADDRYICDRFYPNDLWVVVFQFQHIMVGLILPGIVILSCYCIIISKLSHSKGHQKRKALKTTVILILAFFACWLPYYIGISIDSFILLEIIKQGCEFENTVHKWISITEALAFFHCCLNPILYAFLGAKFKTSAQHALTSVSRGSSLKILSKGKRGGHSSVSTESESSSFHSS
Sequence of CX3C chemokine receptor 1 (P49238 whole entry): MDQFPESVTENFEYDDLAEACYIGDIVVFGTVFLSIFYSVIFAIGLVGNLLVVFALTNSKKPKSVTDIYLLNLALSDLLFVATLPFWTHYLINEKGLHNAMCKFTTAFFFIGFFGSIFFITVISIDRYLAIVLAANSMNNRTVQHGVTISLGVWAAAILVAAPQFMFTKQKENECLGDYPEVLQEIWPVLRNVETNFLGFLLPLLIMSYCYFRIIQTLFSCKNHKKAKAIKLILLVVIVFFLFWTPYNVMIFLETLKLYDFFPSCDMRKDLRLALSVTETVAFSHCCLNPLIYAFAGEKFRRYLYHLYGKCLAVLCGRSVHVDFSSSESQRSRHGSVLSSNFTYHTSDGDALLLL
Sequence of C-C chemokine receptor type 9 (P51686 whole entry): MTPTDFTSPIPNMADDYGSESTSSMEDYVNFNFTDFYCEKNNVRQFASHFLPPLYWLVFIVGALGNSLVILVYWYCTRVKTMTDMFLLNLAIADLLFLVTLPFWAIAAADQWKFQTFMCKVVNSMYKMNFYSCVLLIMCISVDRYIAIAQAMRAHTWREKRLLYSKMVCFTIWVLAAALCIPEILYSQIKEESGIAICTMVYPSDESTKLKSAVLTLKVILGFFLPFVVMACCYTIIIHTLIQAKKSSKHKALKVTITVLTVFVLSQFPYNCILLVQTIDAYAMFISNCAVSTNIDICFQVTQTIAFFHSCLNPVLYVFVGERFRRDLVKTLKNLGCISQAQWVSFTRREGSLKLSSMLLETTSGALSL
Sequence of C-C chemokine receptor type 6 (P51684 whole entry): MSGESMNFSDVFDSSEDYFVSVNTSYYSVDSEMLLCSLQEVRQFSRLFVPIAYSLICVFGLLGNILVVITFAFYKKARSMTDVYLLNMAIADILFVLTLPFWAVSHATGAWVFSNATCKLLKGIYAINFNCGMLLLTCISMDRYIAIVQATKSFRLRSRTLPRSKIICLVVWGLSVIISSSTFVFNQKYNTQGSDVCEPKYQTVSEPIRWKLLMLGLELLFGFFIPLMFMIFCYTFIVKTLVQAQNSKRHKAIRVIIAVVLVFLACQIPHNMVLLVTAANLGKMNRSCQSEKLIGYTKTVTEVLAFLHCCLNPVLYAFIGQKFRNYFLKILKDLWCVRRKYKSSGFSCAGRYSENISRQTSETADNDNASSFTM

Tmax [1]: 1 h
Vd [2]: 0.88 L/kg
solubility at 4 h [3]: 21 µg/mL (≈ 50.6 µM)
clearance [4]: 9.1 mL/min/kg
IC50 [5]: > 10 µM
IC50 [6]: > 10 µM
EC50 [7]: > 10 µM
Kp [8]: 0.14
EC50 [9]: > 10 µM
AUC/dose [10]: 2996 ng·h/mL/mg/kg
AUC/dose [11]: 651 ng·h/mL/mg/kg
half-life [12]: 4.3 h
clearance [13]: 5.6 mL/min/kg
efflux ratio at 1.5 h, 3 µM [14]: 2
AUC/dose [15]: 1829 ng·h/mL/mg/kg
EC50 [16]: > 10 µM
IC50 [17]: > 10 µM
Tmax [18]: 1.1 h
Vd [19]: 2.1 L/kg
IC50 [20]: > 10 µM
EC50 [21]: > 10 µM
Papp at 1.5 h, 3 µM [22]: 25.4 ×10⁻⁶ cm/s
IC50 [23]: > 10 µM
AUC/dose [24]: 87.7 ng·h/g/mg/kg
IC50 [25]: > 10 µM
EC50 [26]: > 10 µM
half-life [27]: 3.6 h
Cmax [28]: 452 ng/mL
bioavailability [29]: 76%
EC50 [30]: > 10 µM
IC50 [31]: 0.0059 µM
Structure (SMILES): CC1=CCC[C@H]1NC(=O)Nc1ccc(Cl)c(S(=O)(=O)[C@@]2(C)CCOC2)c1O
